Source: PubChem (several laboratories)
This is a sample that favours compounds with a hit; in the whole collection about 3.7% have one here.
NPY2 pot ag – NPY-Y2 potentiators or agonists, primary screen, cell-based. Neuropeptide Y receptor type 2 (Homo sapiens), P49146. cells expressing NPY-Y2, potentiator/agonist read-out. activation, % at 3.6 µM. actives 0.45% (n = 220,000). AID 1359, 2008; in the data active = activation above about 27%;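 note: cells stimulated with NPY near EC25 plus isoproterenol at EC100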
Cl transport mod – KCC2 cotransporter modulators, thallium flux, primary screen, cell-based, HEK293 KCC2, FluoZin-2 fluorescence, MLSMR; KCC2 cells, thallium flux FluoZin-2 fluorescence; B-score of Tl+ flux slope (higher = more flux/activation; lower = inhibition) at 10 µM; actives 2.2% (n = 190,000);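 active = thallium flux slope and its plate-corrected score both differing from the plate sample mean at a set confidence after two filtering rounds, in either direction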;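 note: slope of fluorescence scaled to starting intensity during 10 to 20 s after thallium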
Furin inhibitor – human furin inhibitors, primary screen, biochemical, fluorescence intensity. inhibition, % at 20 µM or 30 µM. actives 0.061% (n = 220,000). purified furin, fluorogenic substrate cleavage. P09958; in the data active = inhibition above about 25%
Target sequence (P09958 108-714 limits assumed): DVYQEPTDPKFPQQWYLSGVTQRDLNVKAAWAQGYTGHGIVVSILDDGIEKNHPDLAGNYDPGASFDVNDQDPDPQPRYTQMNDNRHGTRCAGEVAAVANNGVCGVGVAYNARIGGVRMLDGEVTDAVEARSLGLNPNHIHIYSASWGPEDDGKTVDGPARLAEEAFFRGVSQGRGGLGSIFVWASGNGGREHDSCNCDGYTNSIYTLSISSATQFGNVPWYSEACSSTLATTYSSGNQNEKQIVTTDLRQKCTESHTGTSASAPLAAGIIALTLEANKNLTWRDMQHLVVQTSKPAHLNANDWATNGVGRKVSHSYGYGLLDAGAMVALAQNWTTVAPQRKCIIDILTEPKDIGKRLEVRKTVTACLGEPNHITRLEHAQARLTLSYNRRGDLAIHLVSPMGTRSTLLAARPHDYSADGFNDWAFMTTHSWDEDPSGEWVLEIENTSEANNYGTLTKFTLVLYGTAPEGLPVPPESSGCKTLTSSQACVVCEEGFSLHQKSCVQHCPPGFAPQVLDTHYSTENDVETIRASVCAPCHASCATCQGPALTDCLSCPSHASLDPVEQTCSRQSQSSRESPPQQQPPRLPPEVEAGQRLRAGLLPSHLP
NPY1 pot ag – NPY-Y1 receptor potentiators or agonists, primary screen, cell-based | Neuropeptide Y receptor type 1 (Homo sapiens), P25929 | NPY-Y1 expressing cells, potentiator/agonist activation | activation, % at 3.6 µM | actives 0.37% (n = 220,000) | AID 1304, 2008; in the data active = activation above about 33%, passing the limit was not always enough;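 note: cells stimulated with NPY at EC10 then isoproterenol at EC100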
NPY-Y1 antag – NPY-Y1 receptor antagonists, primary screen, cell-based. Neuropeptide Y receptor type 1 (Homo sapiens), P25929. actives 1% (n = 200,000). AID 1040, 2008. inhibition, % at 3.6 µM. HEK293-CNG Y1 cells, membrane potential fluorescence; NPY at EC95, then isoproterenol;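 active = inhibition above the campaign mean inhibition of all tested compounds plus 3 SD, cut at about 20% in these data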
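System: HEK293 cells with Y1 receptor plus CNG channel / Probe or stimulus: NPY 25 nM then isoproterenol 1 µM plus Ro 20-1724 25 µM / Compound: one concentration, 3.6 µM, in 0.4% DMSO / Schedule: compound incubation 1 h at room temperature, readout 45 min post-stimulation / Measured by: membrane potential fluorescence / Read-out: % inhibition of NPY effect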
NPY Y2 blocker – NPY-Y2 receptor antagonists, primary screen, cell-based; inhibition, % at 2.7 µM; NPY-Y2 expressing cells, antagonist mode; actives 0.99% (n = 140,000); AID 793, 2007; Neuropeptide Y receptor type 2 (Homo sapiens), P49146
NPY1 antag conf – NPY-Y1 receptor antagonists, retest of hits, confirmation, HEK293-CNG cells, membrane potential fluorescence, triplicate | inhibition, % at 3.6 µM | actives 21% (n = 1,200) | shares compounds with NPY-Y1 antag | cAMP; NPY challenge against isoproterenol-raised cAMP; in the data active = inhibition above about 20%
NPY-Y2 antag ct – NPY-Y2 receptor antagonists, selectivity check, confirmation, counter-screen for NPY-Y1 antagonist project, HEK293-CNG cells, membrane potential fluorescence, triplicate. shares compounds with NPY-Y1 antag. antagonism; cells given NPY, then isoproterenol. inhibition, % at 3.6 µM. actives 28% (n = 1,200)
Of the large screens only hits and unclear results are named; the others gave an inactive call (follow-up assays come after a bar, where shown). Cut-off read from the data, not from the text of the source, unless noted: active = inhibition above about 17%; inactive = the rest.

Clc1ccc(-c2nnc3c4ccccc4nc(N4CCOCC4)n23)cc1Cl	NPY-Y1 antag 21 | NPY1 antag conf inactive | NPY-Y2 antag ct inactive
O=C(NCC1CCCN(C(=O)NCc2ccccc2)C1)c1ccc2c(c1)OCO2 (configuration not stated)	none (no result: NPY Y2 blocker)
Cc1noc(C)c1CSc1nc2[nH]ncc2c(=O)n1-c1ccccc1	NPY-Y1 antag 21 | NPY1 antag conf inactive | NPY-Y2 antag ct inactive
COc1ccccc1NC(=O)Cc1noc(CSc2cccc[n+]2[O-])n1	none
COc1ccccc1CNC(=O)C1(NC(=O)Nc2ccc(C)cc2)CCCCC1	none (no result: NPY Y2 blocker)
O=C(COC(=O)C12CC3CC(CC(C3)C1)C2)Nc1nc2c(F)c(F)c(F)cc2s1	none
O=C(NC(=S)Nc1ccc(O)cc1)c1ccccc1Cl	none (no result: NPY Y2 blocker)
COc1ccc(C)cc1N(C(=O)c1ccc(F)cc1)c1nc2ccccc2s1	NPY-Y1 antag 22 | NPY1 antag conf inactive | NPY-Y2 antag ct inactive
COc1ccc(NC(C)=O)cc1NC(=O)c1ccc(C#N)cc1	none (no result: NPY Y2 blocker)
CCCCOc1c(Cl)cc(CNC(C)(C)CO)cc1OCC	NPY-Y1 antag 24 | NPY1 antag conf inactive | NPY-Y2 antag ct inactive
COc1ccc2nc(/N=C\N(C)C)sc2c1	none (no result: Cl transport mod)
COC(=O)c1cc2c(ccn2-c2ccc(F)cc2)n1Cc1ccc(OC)cc1	NPY-Y1 antag 24 | NPY1 antag conf inactive | NPY-Y2 antag ct inactive
Cc1ccc(-n2c(-c3ccccc3)c[n+]3c2CCc2ccccc2-3)c(C)c1	NPY-Y1 antag 58 (no result: NPY Y2 blocker) | NPY1 antag conf 32 | NPY-Y2 antag ct inactive
Cc1ccc(Oc2ncccc2C(=O)NCC(=O)O)cc1	none (no result: Cl transport mod, NPY-Y1 antag, NPY Y2 blocker)
CC(=O)N1CCN(c2ccccc2NC(=O)COc2cc(C)ccc2C(C)C)CC1	NPY-Y1 antag 22 (no result: Cl transport mod) | NPY1 antag conf inactive | NPY-Y2 antag ct inactive
COCCCNCCCCOc1c(Cl)cc(C)cc1Br	NPY-Y1 antag 31 | NPY1 antag conf inactive | NPY-Y2 antag ct inactive
Cc1ccc2[nH]c3c(N4CCN(Cc5ccc6c(c5)OCO6)CC4)ncnc3c2c1	none (no result: Cl transport mod)
CCOc1ccc(N=C(NN)c2ccc3ccccc3n2)cc1	NPY-Y1 antag 24 | NPY1 antag conf inactive | NPY-Y2 antag ct inactive
Cc1ccc(-n2[nH]c(C)c(/C=N/c3ccccn3)c2=O)cc1	none (no result: Cl transport mod)
CC(=O)c1sc(NS(=O)(=O)c2ccc(C)cc2)nc1C	none (no result: NPY Y2 blocker)
Cc1cc(C)c2c(-n3cccc3)c(C(=O)NNS(=O)(=O)c3ccc(Cl)cc3)sc2n1	none (no result: Cl transport mod)
Cc1ccc(NC(=S)N/N=C/c2ccc(OCCC(C)C)cc2)c(C)c1	NPY-Y1 antag 21 | NPY1 antag conf inactive | NPY-Y2 antag ct inactive
COc1ccc(-c2csc(N(CCc3ccccc3)C(=O)COc3ccccc3)n2)cc1	NPY-Y1 antag 32 | NPY1 antag conf inactive | NPY-Y2 antag ct inactive
Clc1ccccc1-c1nnc2sc(C3COc4ccccc4O3)nn12 (configuration not stated)	none
CC(C)C1(C(C)C)OC(=O)c2ccccc21	none
COc1ccccc1Nc1nc(N)nc(CN2CCC(Cc3ccccc3)CC2)n1	NPY-Y1 antag 25 | NPY1 antag conf inactive | NPY-Y2 antag ct 22
COc1cc(OC)cc(C(=O)N/N=C/c2ccc(OC)c(COc3ccc(F)cc3)c2)c1	NPY-Y1 antag 61 | NPY1 antag conf inactive | NPY-Y2 antag ct 31
CCCCNC(=O)c1onc(CSc2ccc(Cl)cc2)c1C(=O)O	NPY-Y1 antag 21 | NPY1 antag conf 23 | NPY-Y2 antag ct inactive
C=CCNC(=S)N/N=C/c1ccc(C(C)(C)C)cc1	NPY-Y1 antag 23 (no result: NPY Y2 blocker) | NPY1 antag conf inactive | NPY-Y2 antag ct inactive
Cn1c(=O)c(C(=O)COc2ccc(F)cc2Cl)c(N)n(Cc2ccccc2)c1=O	NPY-Y1 antag 32 (no result: NPY Y2 blocker) | NPY1 antag conf inactive | NPY-Y2 antag ct 55
O=C(Nc1ccc(OC(F)(F)F)cc1)Nc1cccc([N+](=O)[O-])c1	none
Cc1nc(NC(=O)CSc2nnc(Cn3nnc4ccccc43)n2C)sc1C	none
CC(C)NCC(O)COc1ccc(CC(N)=O)cc1 (configuration not stated)	none
CCc1n[nH]c(=S)n1/N=C/c1c(C)nn(-c2ccccc2)c1Cl	NPY-Y1 antag 45 (no result: NPY Y2 blocker) | NPY1 antag conf 32 | NPY-Y2 antag ct 53
Cc1cc2oc(C(=O)N(Cc3ccccc3)C3CCS(=O)(=O)C3)cc(=O)c2cc1Cl (configuration not stated)	none (no result: Cl transport mod)
CCNc1nc(NCC)nc(SCCOC(=O)Nc2ccc(Cl)cc2Cl)n1	NPY-Y1 antag 24 | NPY1 antag conf inactive | NPY-Y2 antag ct inactive
O=C(CSCc1cccc(Cl)c1)N1CCN(Cc2ccc3c(c2)OCO3)CC1	none (no result: Cl transport mod)
NNC(=O)c1csc(-c2ncc(C(F)(F)F)cc2Cl)n1	none (no result: NPY-Y1 antag, NPY Y2 blocker)
O=C1COc2ccc(C(=O)COC(=O)c3ccco3)cc2N1	none (no result: NPY-Y1 antag, NPY Y2 blocker)
CCCCNC(=O)Nc1nnc(C(C)(C)C)s1	none (no result: NPY-Y1 antag, NPY Y2 blocker)
COCCSc1ccccc1C(=O)NCc1cccnc1	none (no result: NPY Y2 blocker)
CCCCN(CCCC)c1cc(C)nc(-c2ccccc2O)n1	NPY-Y1 antag 22 | NPY1 antag conf inactive | NPY-Y2 antag ct inactive
CC1(C)CC(=O)C=C(NNC(=O)OC(C)(C)C)C1	NPY-Y1 antag 22 (no result: NPY Y2 blocker) | NPY1 antag conf inactive | NPY-Y2 antag ct inactive
OC(CNCc1ccc(F)cc1)(c1ccccc1)c1ccc(F)cc1 (configuration not stated)	none (no result: Cl transport mod)
COc1ccc(N2C(=O)/C(=C/c3cccnc3)NC2=S)cc1	none
O=C(O)CCc1ccc(-c2ccc(Br)cc2)o1	NPY-Y1 antag 23 (no result: Cl transport mod) | NPY1 antag conf inactive | NPY-Y2 antag ct inactive
CCN(CC)CCCN=Cc1c(O)n(Cc2ccccc2)c(=O)c2ccccc12	none (no result: Cl transport mod)
Cc1cc(C)nc(SCc2ccc(C(=O)N/N=C/c3ccccc3C(=O)O)cc2)n1	NPY-Y1 antag 30 (no result: NPY Y2 blocker) | NPY1 antag conf inactive | NPY-Y2 antag ct inactive
CC1CCN(c2nnc(N3CCC(C)CC3)c3ccccc23)CC1	none (no result: NPY Y2 blocker)
CC(Sc1nnc(-c2cccs2)n1Cc1ccccc1)C(=O)NCc1ccc2c(c1)OCO2 (configuration not stated)	NPY-Y1 antag 24 | NPY1 antag conf inactive | NPY-Y2 antag ct inactive
CC(C)(C)C(=O)Nc1cc2nn(-c3ccccc3)nc2cc1Cl	NPY-Y1 antag 20 | NPY1 antag conf inactive | NPY-Y2 antag ct inactive
